In PubChem BioAssay AID651608 (The Scripps Research Institute Molecular Screening Center, 2012):
Some of the results follow. Calls of active or inactive are those of the source.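 Rule for the calls: active = average inhibition over triplicates above the hit cutoff set in the earlier primary screen (cut at about 25% in these data); inactive = the rest.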

Each molecule was assayed against ADP-ribosylation factor GTPase-activating protein 1 (Rattus norvegicus) (UniProt Q62848) (assay: ARFGAP1 inhibitor hit confirmation, biochemical, fluorescence polarization, triplicate (AID 651608;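 note: 0% = Arfgap1 plus ARF1-GTP with DMSO and 100% = wells lacking Arfgap1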)). Settings: ARFGAP1-stimulated ARF1 GTP hydrolysis, GDP tracer FP; at 16.5 µM; hits give high values.
Method in brief: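 Signal: GDP tracer fluorescence polarization; Material: rat Arfgap1 GAP domain 1-136 plus human ARF1 Δ1-17; Timing: 20 min compound–enzyme pre-incubation, 120 min hydrolysis at 25 °C, 60 min detection; Read-out basis: percent inhibition; Also added: ARF1-GTP (human, Δ1-17); Benchmarks: high control wells lacking Arfgap1; Compound: 16.5 µM single concentration, […]; Repeats: three replicates.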

ADP-ribosylation factor GTPase-activating protein 1 (Rattus norvegicus), sequence (Q62848 whole entry, looked up, the tested form may be a part): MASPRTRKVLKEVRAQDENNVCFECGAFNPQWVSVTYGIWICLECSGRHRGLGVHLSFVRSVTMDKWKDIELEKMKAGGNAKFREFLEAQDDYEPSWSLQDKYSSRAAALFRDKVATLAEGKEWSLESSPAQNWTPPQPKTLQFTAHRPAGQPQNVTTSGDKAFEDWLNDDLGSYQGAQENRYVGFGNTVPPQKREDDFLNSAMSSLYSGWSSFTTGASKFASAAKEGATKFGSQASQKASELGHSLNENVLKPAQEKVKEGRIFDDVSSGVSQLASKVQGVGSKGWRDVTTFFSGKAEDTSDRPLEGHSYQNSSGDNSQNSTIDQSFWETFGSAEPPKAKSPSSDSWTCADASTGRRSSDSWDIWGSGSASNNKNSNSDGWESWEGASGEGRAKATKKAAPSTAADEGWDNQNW

SMILES	inhibition
COc1ccc(CNC(=O)C(Cc2ccccc2)n2cccc2)cc1 (stereo not given)	2% (inactive)
Cc1ccc(-n2ncc3c2ncn2nc(-c4ccco4)nc32)c(C)c1	3.31% (inactive)
CCO[C@@H]1OC(C(N)=O)=C[C@H](c2ccc(Br)cc2)[C@H]1CCCO	0.74% (inactive)
CCOC(=O)C1CCN(C(c2cc3cc(C)cc(C)c3[nH]c2=O)c2nnnn2C2CCCCC2)CC1 (stereo not given)	0.48% (inactive)
OC(COc1cccc(OCC(O)CN2CCCC2)c1)CN1CCCC1 (stereo not given)	1.32% (inactive)
O=C(O)CCn1cc(/C=C/C(=O)c2ccc(Cl)cc2)c(-c2cccc(Br)c2)n1	-2.84% (inactive)
COc1ccc(C(N)c2csc(NC(=O)Nc3cccc(C(F)(F)F)c3)n2)cc1 (stereo not given)	19.2% (inactive)
CCN(CC)c1ccc(NC(=O)CN2CCN(c3ccccn3)CC2)cc1	-5.51% (inactive)
COc1ccc(-c2csc(Nc3ccc(O)cc3)n2)cc1	4.53% (inactive)
COc1ccc(NC(=O)c2cn(-c3ccccc3)nc2SC)cc1	18.4% (inactive)
c1ccc(-c2cc(-c3nnc4sc(-c5ccccn5)nn34)[nH]n2)cc1	36.3% (active)
C#C[C@]1(O)CC[C@H]2[C@@H]3CCC4=CC(=O)CC[C@@H]4[C@H]3CC[C@@]21CC	4.82% (inactive)
COC(=O)c1cc2c(c3c4ccccc4n(S(=O)(=O)c4cccc(C)c4)c13)C(=O)N(Cc1ccccc1)C2	-0.32% (inactive)
CCOC(=O)c1ccc(Nc2cc3ccccc3c(=O)[nH]2)cc1	9.83% (inactive)
Nc1ccc(S(=O)(=O)Nc2nccc(/C=C/c3ccc(Br)s3)n2)cc1	-3.16% (inactive)
